Experimental data: ChEMBL document CHEMBL1126568, “Nucleosides and nucleotides. 122. 2'-C-cyano-2'-deoxy-1-beta-D-arabinofuranosylcytosine and its derivatives. A new class of nucleoside with a broad antitumor spectrum” (J Med Chem, 1993)

Assays:
Mus musculus [1] = assay: Percent treated was determined after administration at 200 mg/kg orally; format: functional; conditions: route oral
Method in brief: (§1)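 Female BDF₁ mice bearing subcutaneous M5076 (10⁶ cells, axillary). Oral dosing in saline or 5% DMA/0.5% CMC on days 1, 4, 7, 10, 13 and 16. Groups of six (three at 400 mg/kg), nine untreated controls. T/C (%) = median survival day of treated/median survival day of untreated controls × 100; 60-day survivors also recorded.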

[2] = Tested in vitro inhibitory activity against human oral epidermoid carcinoma KB cells; format: functional, cell-based
Method in brief: (§2)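 MTT growth assay: 2 × 10³ cells/well exposed to compound or left untreated for 72 h. MTT then added for 4 h more; formazan dissolved in DMSO and OD read at 540 nm. % inhibition = [1 − OD sample/OD control] × 100. IC₅₀ (μM) is the concentration giving 50% growth inhibition. Single-concentration inhibition measured at 100 μg/mL.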

Mus musculus [3] = assay: Weight change in M5076 mouse reticulum cell sarcoma after administration at 200 mg/kg orally; format: functional; conditions: route oral
Method in brief: (§3)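 Female BDF₁ mice with subcutaneous axillary M5076 (10⁶ cells), oral dosing on days 1, 4, 7, 10, 13 and 16 in saline or 5% DMA/0.5% CMC. Body weight change (g) = mean weight on day 20 minus mean weight on day 1.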

Mus musculus [4] = assay: Percent inhibition against M5076 mouse reticulum cell sarcoma after administration at 400 mg/kg orally on day 20; format: functional; conditions: M5076, 480 h, route oral
Method in brief: (§4)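 M5076 cells (10⁶ viable, counted by Trypan blue exclusion) implanted subcutaneously into the axillary region of female BDF₁ mice. Drug given orally on days 1, 4, 7, 10, 13 and 16 after inoculation, in saline or in 5% dimethylacetamide/0.5% carboxymethyl cellulose. Six mice per group (three at 400 mg/kg); untreated controls, nine mice. Tumor volume = 0.5 × length × width²; inhibition (%) = (1 − Vt/Vc) × 100 on day 20.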

MKN-45 = assay: Tested in vitro against MKN-45 human stomach adenocarcinoma; format: functional, cell-based; conditions: MKN-45, Stomach; method in brief: as §2
HOS-TE85 = assay: Tested in vitro against MNNG/HOS cell line human osteosarcoma; format: functional, cell-based; method in brief: as §2
Mus musculus [5] = assay: Percent treated was determined after administration at 400 mg/kg orally; format: functional; conditions: route oral; method in brief: as §1
SW48 = assay: Tested in vitro against SW-48 human colon adenocarcinoma; format: functional, cell-based; method in brief: as §2
Mus musculus [6] = assay: Weight change in M5076 mouse reticulum cell sarcoma after administration at 100 mg/kg orally; format: functional; conditions: route oral; method in brief: as §3
Mus musculus [7] = assay: Weight change in M5076 mouse reticulum cell sarcoma after administration at 300 mg/kg orally; format: functional; conditions: route oral; method in brief: as §3
Mus musculus [8] = assay: Percent treated was determined after administration at 300 mg/kg orally; format: functional; conditions: route oral; method in brief: as §1
COLO 320 = assay: Tested in vitro against colo-320 human colon adenocarcinoma; format: functional, cell-based; conditions: COLO 320, Colon; method in brief: as §2
PC-9 = assay: Tested in vitro against PC-9 human lung adenocarcinoma; format: functional, cell-based; method in brief: as §2
Mus musculus [9] = assay: Tested for 60-day survivors after administration at 300 mg/kg orally in M5076 mouse reticulum cell sarcoma; format: functional; conditions: route oral
Method in brief: (§5)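 Female BD2F1 mice were implanted s.c. with 1 × 10^6 M5076 cells and dosed orally on days 1, 4, 7, 10, 13 and 16. Vehicle was saline or 5% DMA in 0.5% CMC. Groups had six mice (three at 400 mg/kg), with nine untreated controls. The number of mice alive at 60 days was counted.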

A-375 = assay: Tested in vitro against A-375 cell line human melanoma; format: functional, cell-based; method in brief: as §2
OST = assay: Tested in vitro against OST human osteosarcoma; format: functional, cell-based; method in brief: as §2
KKLS = assay: Tested in vitro against KKLS human stomach adenocarcinoma; format: functional, cell-based; method in brief: as §2
Mus musculus [10] = assay: Tested for 60-day survivors after administration at 200 mg/kg orally in M5076 mouse reticulum cell sarcoma; format: functional; conditions: route oral; method in brief: as §5
PC-8 = assay: Tested in vitro against PC-8 human lung adenocarcinoma; format: functional, cell-based; method in brief: as §2
L1210 [11] = assay: Tested in vitro inhibitory activity against murine leukemia L1210; format: functional, cell-based; conditions: Mus musculus; method in brief: as §2
Mus musculus [12] = assay: Percent inhibition against M5076 mouse reticulum cell sarcoma after administration at 300 mg/kg orally on day 20; format: functional; conditions: M5076, 480 h, route oral; method in brief: as §4
Mus musculus [13] = assay: Percent treated was determined after administration at 100 mg/kg orally; format: functional; conditions: route oral; method in brief: as §1
HT-1080 = assay: Tested in vitro against HT1080 cell line human fibrosarcoma; format: functional, cell-based; method in brief: as §2
Mus musculus [14] = assay: Tested for 60-day survivors after administration at 400 mg/kg orally in M5076 mouse reticulum cell sarcoma; format: functional; conditions: route oral; method in brief: as §5
[15] = tested on: KATO III stomach cancer cell line; assay: Tested in vitro against KATO-III human stomach adenocarcinoma; format: functional, cell-based; method in brief: as §2
ST-KM-1 = assay: Tested in vitro against ST-KM human stomach adenocarcinoma; format: functional, cell-based; conditions: ST-KM-1, Stomach; method in brief: as §2
Mus musculus [16] = assay: Tested for 60-day survivors after administration at 100 mg/kg orally in M5076 mouse reticulum cell sarcoma; format: functional; conditions: route oral; method in brief: as §5
Mus musculus [17] = assay: Percent inhibition against M5076 mouse reticulum cell sarcoma after administration at 200 mg/kg orally on day 20; format: functional; conditions: M5076, 480 h, route oral; method in brief: as §4
Mus musculus [18] = assay: Weight change in M5076 mouse reticulum cell sarcoma after administration at 400 mg/kg orally; format: functional; conditions: route oral; method in brief: as §3
MCF7 = assay: Tested in vitro against MCF-7 human breast adenocarcinoma; format: functional, cell-based; method in brief: as §2
QG-95 = assay: Tested in vitro against QG-95 human squamous cell carcinoma; format: functional, cell-based; method in brief: as §2
Mus musculus [19] = assay: Percent inhibition against M5076 mouse reticulum cell sarcoma after administration at 100 mg/kg orally on day 20; format: functional; conditions: M5076, 480 h, route oral; method in brief: as §4
PC-13 = assay: Tested in vitro against PC-13 human lung large cell carcinoma; format: functional, cell-based; method in brief: as §2
[20] = Percent inhibition against human oral epidermoid carcinoma KB cells at 100 ug/mL; format: functional; method in brief: as §2
L1210 [21] = assay: Percent inhibition against murine leukemia L1210 at 100 ug/mL; format: functional; conditions: Mus musculus; method in brief: as §2

| SMILES | IC50 [2] [µM] | IC50 (MKN-45) [µM] | IC50 (HOS-TE85) [µM] | IC50 (SW48) [µM] | IC50 (COLO 320) [µM] | IC50 (PC-9) [µM] | IC50 (A-375) [µM] | IC50 (OST) [µM] | IC50 (KKLS) [µM] | IC50 (PC-8) [µM] | IC50 (L1210 [11]) [µM] | IC50 (HT-1080) [µM] | IC50 [15] [µM] | IC50 (ST-KM-1) [µM] | IC50 (MCF7) [µM] | IC50 (QG-95) [µM] | IC50 (PC-13) [µM] | inhibition at 100 µg/mL [20] [%] | also measured |
| --- | --- | --- | --- | --- | --- | --- | --- | --- | --- | --- | --- | --- | --- | --- | --- | --- | --- | --- | --- |
| Cl.N#C[C@H]1[C@H](O)[C@@H](CO)O[C@H]1n1ccc(N)nc1=O | 5.2 | 15.9 | 23.6 | > 350 | 1.4 | 15.3 | 1.4 | 22.2 | 350 | 15.9 | 0.53 | 0.53 | 55.6 | 9.71 | 1.75 | 138 | 86.8 | – | T/C (Mus musculus [1]): 136%; Weight change (Mus musculus [3]): 2 g; inhibition in vivo at 400 mg/kg (Mus musculus [4]): 99%; T/C (Mus musculus [5]): 133%; Weight change (Mus musculus [6]): 1.7 g; Weight change (Mus musculus [7]): 1 g; T/C (Mus musculus [8]): 120%; Survivors (Mus musculus [9]): 0; Survivors (Mus musculus [10]): 2; inhibition in vivo at 300 mg/kg (Mus musculus [12]): 97%; T/C (Mus musculus [13]): 118%; Survivors (Mus musculus [14]): 1; Survivors (Mus musculus [16]): 0; inhibition in vivo at 200 mg/kg (Mus musculus [17]): 93%; Weight change (Mus musculus [18]): 1.1 g; inhibition in vivo at 100 mg/kg (Mus musculus [19]): 79% |
| CC(=O)Nc1ccn([C@@H]2O[C@H](CO)[C@@H](O)[C@@H]2C#N)c(=O)n1 | 230 | – | – | – | – | – | – | – | – | – | 25.3 | – | – | – | – | – | – | – | – |
| N#CC1=C[C@@H](CO)O[C@H]1n1ccc(N)nc1=O | – | 376 | 205 | 273 | 150 | > 430 | 145 | 235 | > 430 | > 430 | 261 | 248 | 31.6 | 350 | 299 | 427 | 363 | 46.8 | – |
| Cc1cn([C@@H]2O[C@H](CO)C=C2C#N)c(=O)[nH]c1=O | 30.4 | – | – | – | – | – | – | – | – | – | 12.4 | – | – | – | – | – | – | – | – |
| Cc1cn([C@@H]2O[C@H](CO)C(O)[C@@H]2C#N)c(=O)[nH]c1=O (stereo partly specified) | – | – | – | – | – | – | – | – | – | – | – | – | – | – | – | – | – | -6 | inhibition at 100 µg/mL (L1210 [21]): 6.7% |
